Experimental data: ChEMBL document CHEMBL3588752, “Synthesis and in Vitro Anticancer Activity of the First Class of Dual Inhibitors of REV-ERBβ and Autophagy” (J Med Chem, 2015)
Blank lines part the entries; values can stand above or below the molecule they belong to. The source made the active and inactive calls. No cut-off for these calls is given here.

Experiments:
BT-474 [1] = assay: Cytotoxicity against human BT474 cells assessed as reduction in cell number incubated for 72 hrs; assay type: functional, cell-based; conditions: BT-474, 72 h
Procedure, shortened: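 Cells seeded at 2000/well and left overnight, then exposed 72 h to seven 3-fold serial dilutions from 100 µM. Cell number read by CyQUANT DNA dye (independent of metabolism), relative to vehicle as 100%. BT-474 grown in high-glucose DMEM, 4 mM L-glutamine, 10% FBS, 0.25 mM pyruvate.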

HMEC = assay: Cytotoxicity against HMEC cells assessed as reduction in cell number incubated for 72 hrs; assay type: cell-based; conditions: Homo sapiens
BT-474 [2] = assay: Lysosomotropic activity in human BT474 cells assessed as […] incubated for 24 hrs by lysosomotropy assay; assay type: functional, cell-based; conditions: BT-474, 24 h
Procedure, shortened: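 Seeded at 2000 cells/well overnight, then treated. Lysosomal staining (LysoTracker fluorescence) measured 24 h post-treatment. IC50 from concentration–response plots, mean ± SEM, N ≥ 6.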

[3] = molecular target: T1, Nuclear receptor subfamily 1 group D member 2 (Homo sapiens) (UniProt Q14995); assay: (§1) Inhibition of REV-ERBbeta (unknown origin) expressed in HEK293 cells incubated for 24 hrs assessed as inhibition of receptor-mediated transcriptional repression by REV-ERB luciferase reporter assay; assay type: cell-based
T1 sequence (whole entry): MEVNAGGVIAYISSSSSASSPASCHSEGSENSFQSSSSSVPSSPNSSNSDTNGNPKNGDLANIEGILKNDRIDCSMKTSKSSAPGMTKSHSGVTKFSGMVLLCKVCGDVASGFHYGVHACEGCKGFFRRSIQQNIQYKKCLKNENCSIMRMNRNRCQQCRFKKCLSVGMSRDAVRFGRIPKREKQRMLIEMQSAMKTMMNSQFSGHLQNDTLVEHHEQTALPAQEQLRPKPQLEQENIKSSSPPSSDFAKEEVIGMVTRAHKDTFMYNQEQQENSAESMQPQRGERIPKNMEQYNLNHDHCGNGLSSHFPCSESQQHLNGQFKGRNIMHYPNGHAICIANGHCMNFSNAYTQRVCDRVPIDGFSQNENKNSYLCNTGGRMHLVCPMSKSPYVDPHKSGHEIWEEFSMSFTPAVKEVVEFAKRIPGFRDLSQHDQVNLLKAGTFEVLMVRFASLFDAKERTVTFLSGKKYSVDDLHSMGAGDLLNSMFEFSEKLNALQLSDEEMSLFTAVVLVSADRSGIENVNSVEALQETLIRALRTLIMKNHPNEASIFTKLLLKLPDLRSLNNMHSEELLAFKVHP
Procedure, shortened: (§2)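 HEK-293 co-transfected with a REV-ERBβ expression plasmid and a reporter with two REV-ERB response elements driving Cypridina luciferase. Compounds added the next day; luciferase activity read after 24 h. IC50 from concentration–response plots, mean ± SEM, N ≥ 6.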

BT-474 [4] = assay: Inhibition of autophagy in human BT474 cells assessed as increase in LC3-II protein levels at 10 uM by immunoblot method; assay type: functional, cell-based
Procedure, shortened: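 BT-474 exposed 4 h at 10 µM. Protein extracted in RIPA buffer and immunoblotted for LC3B and GAPDH in TBS-T with 5% BSA. HRP secondary at 1:20000, ECL detection. Band densitometry reported as LC3B/GAPDH ratio.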

[5] = Toxicity against human BT474 cells assessed as reduction in cell number at 10 uM incubated for 16 hrs; assay type: cell-based; conditions: bt-474, 16 h
[6] = molecular target: T1, Nuclear receptor subfamily 1 group D member 2 (Homo sapiens); assay: Inhibition of REV-ERBbeta in human BT474 cells assessed as increase in BMAL1 expression at 10 uM incubated for 16 hrs by immunoblot method; conditions: BT-474
[7] = molecular target: T2, Nuclear receptor subfamily 1 group D member 2 (Homo sapiens, UniProt Q14995); assay: as §1; assay type: cell-based; procedure, shortened: as §2
T2 sequence (Q14995 whole entry): T1 sequence (whole entry)

MDA-MB-361 = assay: Cytotoxicity against human MDA-MB-361 cells assessed as reduction in cell number incubated for 72 hrs; assay type: functional, cell-based; conditions: MDA-MB-361, 72 h
Procedure, shortened: (§3)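 RPMI-1640 with 4 mM L-glutamine and 10% FBS for culture. 2000 cells/well seeded overnight, then 72 h exposure to seven 3-fold dilutions (top 100 µM; top 900 µM for the reference autophagy inhibitor in MDA-MB-361). Cell number by CyQUANT relative to vehicle. IC50 from concentration–response curves, mean ± SEM, n ≥ 6.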

[8] = Cytotoxicity against human SKBR3 cells assessed as reduction in cell number incubated for 72 hrs; assay type: functional, cell-based; conditions: SK-BR-3, 72 h
Procedure, shortened: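 McCoy's medium plus 10% FBS; 2000 cells/well, overnight attachment, 72 h treatment with seven 3-fold dilutions from 100 µM (900 µM top for the reference autophagy inhibitor). CyQUANT cell number as % of vehicle. IC50 by log(inhibitor)–response fitting, mean ± SEM of ≥6 experiments.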

MCF7 = assay: Cytotoxicity against human MCF7 cells assessed as reduction in cell number incubated for 72 hrs; assay type: functional, cell-based; conditions: MCF7, 72 h
Procedure, shortened: (§4)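 Grown in high-glucose DMEM with 4 mM L-glutamine, 10% FBS and 0.5 mM sodium pyruvate. Seeded at 2000 cells/well overnight, then treated 72 h with seven 3-fold dilutions from 100 µM. Cell number by CyQUANT, % of vehicle. IC50 by log(inhibitor)–response fit, mean ± SEM, n ≥ 6.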

HepG2 [9] = assay: Cytotoxicity against human HepG2 cells assessed as reduction in cell number incubated for 72 hrs; assay type: functional, cell-based; conditions: HepG2, 72 h; procedure, shortened: as §4
LNCaP [10] = assay: Cytotoxicity against human LNCAP cells assessed as reduction in cell number incubated for 72 hrs; assay type: functional, cell-based; procedure, shortened: as §3
HepG2 [11] = assay: Potency index, ratio of IC50 for chloroquine to IC50 for test compound against human HepG2 cells assessed as reduction in cell number incubated for 72 hrs; assay type: functional
Procedure, shortened: (§5)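 HepG2 was grown in high-glucose DMEM with 4 mM L-glutamine, 10% FBS and 0.5 mM pyruvate; LNCaP in RPMI-1640 with 4 mM L-glutamine and 10% FBS. Cells were seeded at 2000/well, left overnight, then given seven 3-fold dilutions from 100 µM for 72 h. Cell number was read by CyQUANT DNA stain against vehicle (100%). IC50s came from log(inhibitor)–response fits, ≥6 experiments, and chloroquine IC50 was divided by test IC50.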

LNCaP [12] = assay: Potency index, ratio of IC50 for chloroquine to IC50 for test compound against human LNCAP cells assessed as reduction in cell number incubated for 72 hrs; assay type: functional; procedure, shortened: as §5
[13] = molecular target: T1, Nuclear receptor subfamily 1 group D member 2 (Homo sapiens); assay: Inhibition of REV-ERBbeta in human SKBR3 cells assessed as […] at 10 uM incubated for 16 hrs by immunoblot method; assay type: cell-based; conditions: SK-BR-3
[14] = molecular target: T1, Nuclear receptor subfamily 1 group D member 2 (Homo sapiens); assay: Inhibition of REV-ERBbeta in human HepG2 cells assessed as […] at 10 uM incubated for 16 hrs by immunoblot method; assay type: cell-based
[15] = molecular target: T1, Nuclear receptor subfamily 1 group D member 2 (Homo sapiens); assay: Inhibition of REV-ERBbeta in human LNCAP cells assessed as […] at 10 uM incubated for 16 hrs by immunoblot method; assay type: cell-based
SK-BR-3 = assay: Inhibition of autophagy in human SKBR3 cells assessed as increase in GFP/RFP/LC3 chimera protein levels at 30 uM incubated for 4 hrs by fluorescent microscopy; assay type: functional, cell-based
Procedure, shortened: (§6)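 Cells transduced with LC3 fused to acid-sensitive GFP and acid-insensitive RFP. Compound or DMSO vehicle added 48 h post-transduction. After 4 h, GFP and RFP fluorescent dots counted by fluorescence microscopy.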

HepG2 [16] = assay: Inhibition of autophagy in human HepG2 cells assessed as increase in GFP/RFP/LC3 chimera protein levels at 30 uM incubated for 4 hrs by fluorescent microscopy; assay type: functional, cell-based; procedure, shortened: as §6
LNCaP [17] = assay: Inhibition of autophagy in human LNCAP cells assessed as increase in GFP/RFP/LC3 chimera protein levels at 30 uM incubated for 4 hrs by fluorescent microscopy; assay type: functional, cell-based; procedure, shortened: as §6

SMILES: Oc1ccc(CNC2(c3ccccc3F)CCCC2)cc1CN1CCCCC1
IC50 (BT-474 [1]): 35.6 µM
IC50 (HMEC): > 100 µM

SMILES: CN1CCN(Cc2cc(CNC3(c4ccccc4F)CCCCC3)ccc2O)CC1
IC50 (BT-474 [1]): 30.7 µM
IC50 (HMEC): > 100 µM

SMILES: CN1CCN(Cc2cc(CNC(C)(C)c3ccccc3F)ccc2O)CC1
IC50 (BT-474 [1]): > 100 µM

SMILES: CC(=O)N1CCN(Cc2cc(CNC3(c4ccccc4F)CCCC3)ccc2O)CC1
IC50 (BT-474 [1]): > 100 µM

SMILES: CCN(CC)Cc1cc(CNC2(c3ccccc3F)CCCC2)ccc1O
IC50 (BT-474 [1]): > 100 µM

SMILES: CN1CCN(Cc2ccccc2CNC2(c3ccccc3F)CCCC2)CC1
IC50 (BT-474 [1]): > 100 µM

IC50 (BT-474 [2]): 10 µM
inhibition [3]: Active
inhibition [6]: Active
SMILES: CN1CCC(Cc2cccc(CNC3(c4ccccc4F)CCCC3)c2)CC1
IC50 (BT-474 [1]): 15.5 µM
IC50 (HMEC): > 100 µM
inhibition (BT-474 [4]): Active
Activity [5]: Non-toxic

SMILES: CN1CCN(Cc2cc(CNC3(c4ccccc4)CCCC3)ccc2O)CC1
IC50 (BT-474 [1]): 27.5 µM
IC50 (HMEC): > 100 µM

SMILES: CN1CCN(Cc2cc(CNC3(c4cccc(F)c4)CCCC3)ccc2O)CC1
IC50 (BT-474 [1]): 14.2 µM
IC50 (HMEC): > 100 µM

SMILES: CC(C)N1CCN(Cc2cc(CNC3(c4ccccc4F)CCCC3)ccc2O)CC1
IC50 (BT-474 [1]): 33.3 µM
IC50 (HMEC): > 100 µM

SMILES: Oc1ccc(CNC2(c3ccccc3F)CCCC2)cc1CN1CCN(c2ccccc2)CC1
IC50 (BT-474 [1]): 37.8 µM
IC50 (HMEC): > 100 µM

SMILES: CN1CCN(Cc2cc(CNC3(c4ccccc4F)CCC3)ccc2O)CC1
IC50 (BT-474 [1]): > 100 µM

IC50 (BT-474 [2]): 10 µM
IC50 [7]: 1.34 µM
inhibition [13]: Active
inhibition [14]: Active
inhibition [15]: Active
inhibition [6]: Active
SMILES: CN1CCC(Cc2cccc(CNC3(c4ccc(F)cc4)CCCC3)c2)CC1
IC50 (BT-474 [1]): 2.1 µM
IC50 (HMEC): > 100 µM
inhibition (BT-474 [4]): Active
Activity [5]: Non-toxic
IC50 (MDA-MB-361): 30.6 µM
IC50 [8]: 16 µM
IC50 (MCF7): 2.19 µM
IC50 (HepG2 [9]): 2.73 µM
IC50 (LNCaP [10]): 8.68 µM
Ratio IC50 (HepG2 [11]): 10
Ratio IC50 (LNCaP [12]): 4
inhibition (SK-BR-3): Active
inhibition (HepG2 [16]): Active
inhibition (LNCaP [17]): Active

SMILES: Oc1ccc(CNC2(c3ccccc3F)CCCC2)cc1CN1CCOCC1
IC50 (BT-474 [1]): > 100 µM

SMILES: CN1CCN(Cc2cc(C(=O)NC3(c4ccccc4F)CCCC3)ccc2O)CC1
IC50 (BT-474 [1]): > 100 µM

SMILES: COc1cccc(C2(NCc3ccc(O)c(CN4CCN(C)CC4)c3)CCCC2)c1
IC50 (BT-474 [1]): 11.8 µM
IC50 (HMEC): 13.1 µM
